ChEMBL document CHEMBL4732196, “Structural optimization towards promising β-methyl-4-acrylamido quinoline derivatives as PI3K/mTOR dual inhibitors for anti-cancer therapy: The in vitro and in vivo biological evaluation” (Eur J Med Chem, 2021)
Activity calls are given as the source filed them. The calls are words filed in the database; no cut-off is given here.

Key:
[1] = target: Phosphatidylinositol 4,5-bisphosphate 3-kinase catalytic subunit beta isoform (Homo sapiens, UniProt P42338); test: Inhibition of human partial length PIK3CB (P118 to S1070 residues) expressed in mammalian expression system assessed as residual activity at 10 uM by kinome scan method relative to control
Chain of Phosphatidylinositol 4,5-bisphosphate 3-kinase catalytic subunit beta isoform (P42338 whole entry, looked up, the tested form may be a part, canonical isoform): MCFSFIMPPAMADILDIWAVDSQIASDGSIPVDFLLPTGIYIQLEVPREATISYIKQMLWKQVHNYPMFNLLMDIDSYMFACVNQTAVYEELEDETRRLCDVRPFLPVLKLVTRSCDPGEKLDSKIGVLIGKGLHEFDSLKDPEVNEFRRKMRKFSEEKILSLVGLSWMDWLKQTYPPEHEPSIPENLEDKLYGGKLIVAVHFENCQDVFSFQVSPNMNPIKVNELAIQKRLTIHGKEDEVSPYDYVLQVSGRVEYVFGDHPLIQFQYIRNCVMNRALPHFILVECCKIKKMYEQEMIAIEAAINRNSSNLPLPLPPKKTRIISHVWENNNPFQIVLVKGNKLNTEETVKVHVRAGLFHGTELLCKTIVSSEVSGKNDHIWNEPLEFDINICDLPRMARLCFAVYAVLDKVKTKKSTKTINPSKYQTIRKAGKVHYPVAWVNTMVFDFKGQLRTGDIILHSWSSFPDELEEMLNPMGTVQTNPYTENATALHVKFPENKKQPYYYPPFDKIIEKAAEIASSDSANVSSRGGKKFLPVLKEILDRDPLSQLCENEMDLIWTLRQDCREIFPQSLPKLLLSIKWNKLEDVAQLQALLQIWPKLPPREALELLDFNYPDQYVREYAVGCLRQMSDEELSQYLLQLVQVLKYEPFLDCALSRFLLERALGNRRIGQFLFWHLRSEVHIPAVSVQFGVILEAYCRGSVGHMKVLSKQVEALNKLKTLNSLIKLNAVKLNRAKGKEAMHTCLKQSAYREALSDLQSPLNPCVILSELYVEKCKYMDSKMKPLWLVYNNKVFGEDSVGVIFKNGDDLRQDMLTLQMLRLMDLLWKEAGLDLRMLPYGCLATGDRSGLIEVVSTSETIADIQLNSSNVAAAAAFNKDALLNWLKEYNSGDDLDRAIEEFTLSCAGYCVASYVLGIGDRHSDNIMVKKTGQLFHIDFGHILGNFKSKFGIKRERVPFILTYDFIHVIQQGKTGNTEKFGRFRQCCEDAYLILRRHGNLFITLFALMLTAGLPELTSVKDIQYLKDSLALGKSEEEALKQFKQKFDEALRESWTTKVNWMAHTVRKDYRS
In short: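 KINOMEscan competitive binding screen at 10 μM test compound against a 52-kinase panel. Output is % Ctrl = (test signal − positive control signal)/(negative control signal − positive control signal) × 100. DMSO is the negative control (100%) and the positive control is set to 0%.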

[2] = MRT(0 to t) in Sprague-Dawley rat at 5 mg/kg, po; format: ADME, organism-based; conditions: in vivo
In short: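 Male Sprague-Dawley rats (n = 3) received a single 5 mg/kg oral gavage dose formulated as a suspension in 0.5% methylcellulose. Plasma concentration-time curves were recorded and mean PK parameters derived.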

U-87 MG = test: Antitumour activity against human U87MG cells xenografted in ICR nude mouse assessed as tumour growth inhibition at 60 mg/kg, po every other day for 24 days relative to control; format: functional, organism-based; conditions: U-87MG ATCC, time 24.0 day
In short: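 Male ICR nude mice inoculated subcutaneously with 5 × 10⁶ U87MG cells. Once tumours reached about 200 mm³, mice were randomised and dosed by oral gavage every other day for 24 days. Tumour volume (length × width² × 0.5) and body weight recorded every 4 days. Inhibition = 100 × {1 − [(final − initial volume) treated]/[(final − initial volume) vehicle]}.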

Activity [1]: 0%
MRT last [2]: 1.9 h
SMILES: COc1ncc(-c2ccc3nccc(/C(C)=C/C(=O)N4CCN(C)CC4)c3c2)cc1NS(=O)(=O)c1ccc(F)cc1F
TGI (U-87 MG): Active
